Experimental data from different studies.
Lines come from different studies, so protocols differ.
Organism: Trypanosoma cruzi
Observed: parasite growth

Compound	method	cell line	strain	time	notes	IC50 [µM]
C[Si](C)(C)c1cc(C(=O)[C@H](Cc2ccccc2)NC(=O)[C@H](Cc2ccccc2)NC(=O)N2CCOCC2)no1 (single isomer, unassigned)			TULAHUEN		intracellular, amastigote	> 64
Fc1ccccc1-c1nc(N2CCC(c3ccccn3)C2)c2ccccc2n1 (stereo not drawn)	imaging	U2OS			intracellular, amastigote	5.37
C=C1CC[C@@H](O)[C@]2(C)CC[C@H]3C(=C)C(=O)O[C@@H]3[C@@H]12				72 h	epimastigote	> 50
FC(F)(F)c1ccccc1-c1nc(N2CCC(c3ccccn3)C2)c2ccccc2n1 (stereo not drawn)	imaging	U2OS			intracellular, amastigote	7.43
O=C(N[C@@H](Cc1ccccc1)C(=O)c1cc(-c2ccccc2)on1)[C@H](Cc1ccccc1)NC(=O)N1CCOCC1 (single isomer, unassigned)			TULAHUEN		intracellular, amastigote	> 64
C=C1CC[C@H]2C(C)=CC[C@H]3C(=C)C(=O)O[C@@H]3[C@@H]12				72 h	epimastigote	1.9
O=C(Cn1ccnc1[N+](=O)[O-])NCc1ccccc1			TULAHUEN		intracellular, amastigote	1.2
C[C@@H]1[C@H](O)[C@@H](C)/C=C/C=C/C=C/C=C/C=C/C=C/C=C/[C@H](O[C@@H]2O[C@H](C)[C@@H](O)[C@H](N)[C@@H]2O)C[C@@H]2O[C@](O)(C[C@@H](O)C[C@@H](O)[C@H](O)CC[C@@H](O)C[C@@H](O)CC(=O)O[C@H]1C)C[C@H](O)[C@H]2C(=O)O		NIH3T3	TULAHUEN	96 h	intracellular, amastigote	0.48
c1ccc2c(N3CCCCC3)nc(-c3cnccn3)nc2c1	imaging	U2OS			intracellular, amastigote	18.6
O=C(N[C@@H](Cc1ccccc1)C(=O)c1nc2ccccc2o1)[C@H](Cc1ccccc1)NC(=O)N1CCOCC1			TULAHUEN		intracellular, amastigote	31.5
Oc1cccc(-c2nc(N3CCC(c4ccccn4)C3)c3ccccc3n2)c1 (stereo not drawn)	imaging	U2OS			intracellular, amastigote	4.22
O=C(N[C@@H](Cc1ccccc1)C(=O)c1c[nH]nn1)[C@H](Cc1ccccc1)NC(=O)N1CCOCC1			TULAHUEN		intracellular, amastigote	> 64
COc1ccc(Nc2nc(-c3ccc(C)cc3)nc3ccccc23)cc1	imaging	U2OS			intracellular, amastigote	3.09
O=C(Nc1ccc2c(c1)B(O)OC2)Nc1ccc(F)c(C(F)(F)F)c1			TULAHUEN		intracellular, amastigote	6.6
O=C(N[C@H](CCc1ccccc1)C(=O)c1cc(Cc2ccccc2)on1)[C@H](Cc1ccccc1)NC(=O)N1CCOCC1			TULAHUEN		intracellular, amastigote	> 64
